Consider 2 compounds from ChEMBL document CHEMBL3580574, “Design, Synthesis, and Biological Evaluation of Hexacyclic Tetracyclines as Potent, Broad Spectrum Antibacterial Agents” (J Med Chem, 2015).

One may read the MIC as the smallest concentration in the dilution series that meets the test's criterion for growth inhibition. A word on the IC50: it is the concentration at which inhibition is half-maximal.

Common to all, as to format: functional
The test system of test [1] is Acinetobacter baumannii. In words: Antibacterial activity against tet(B) tetracycline-resistant Acinetobacter baumannii 250 assessed as bacterial growth inhibition by susceptibility testing assay. An outline of the steps: (§1)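 Broth microdilution MIC per CLSI in 96-well plates; compound stocks prepared and serially diluted in sterile deionized water; cation-adjusted Mueller Hinton broth prepared fresh and held at 4 °C before testing, supplemented with lysed horse blood as appropriate; runs accepted when comparator antibiotics fell within QC ranges for appropriate ATCC quality control strains.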

The test system of test [2] is Escherichia coli. In words: Antibacterial activity against tet(A) tetracycline-resistant Escherichia coli 155 assessed as bacterial growth inhibition by susceptibility testing assay. In a few lines: as §1
For test [3], the system named is Pseudomonas aeruginosa. The test is described as follows: Ratio of tetracycline IC50 to compound IC50 for antitranslational activity in Pseudomonas aeruginosa 555 BAA-47 by in vitro coupled transcription/translation assay.
Test [4] concerns Proteus mirabilis. In words: Antibacterial activity against Proteus mirabilis 385 assessed as bacterial growth inhibition by susceptibility testing assay. An outline of the steps: (§2)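 Broth microdilution MIC per CLSI in cation-adjusted Mueller Hinton broth, made fresh and held at 4 °C before testing. Medium supplemented with lysed horse blood where appropriate. Compound stocks prepared and serially diluted in sterile deionized water. Runs were accepted against QC ranges for comparator antibiotics and ATCC QC strains.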

Test [5] has as its system Pseudomonas aeruginosa. In words: Antibacterial activity against Pseudomonas aeruginosa 1145 infected in immunocompetent BALB/c mouse lung infection model assessed as log reduction in colony forming units at 40 mg/kg, iv bid administered at 2 hrs and 12 hrs post-infection measured 24 hrs post-drug treatment. In a few lines: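 Female BALB/c mice (18−20 g) received intranasal inoculum under light anesthesia. IV treatment at 2 and 12 h postinfection, six mice per group per dose. An untreated group was harvested at 2 h. Lungs were taken 24 h after treatment start, weighed, homogenized, diluted and plated on MacConkey medium overnight at 37 °C, 5% CO2. Read-out: CFU per gram lung.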

For test [6], the system named is Pseudomonas aeruginosa. The test is described as follows: Antibacterial activity against Pseudomonas aeruginosa 1145 assessed as bacterial growth inhibition by susceptibility testing assay. In a few lines: as §1
Test [7] has as its system Staphylococcus aureus. The test is described as follows: Antibacterial activity against Staphylococcus aureus 101 ATCC 29213 assessed as bacterial growth inhibition by susceptibility testing assay. An outline of the steps: as §2
Test [8] relates to Enterococcus faecalis. The test is described as follows: Antibacterial activity against tet(M) tetracycline-resistant Enterococcus faecalis 327 assessed as bacterial growth inhibition by susceptibility testing assay. In a few lines:
as §1

For test [9], the system named is Burkholderia cenocepacia. The test is described as follows: Antibacterial activity against Burkholderia cenocepacia 240 assessed as bacterial growth inhibition by susceptibility testing assay. In a few lines:
(§3)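 Medium supplemented with lysed horse blood where appropriate. Compound stocks prepared and serially diluted in sterile deionized water. Runs were accepted against QC ranges for comparator antibiotics and ATCC QC strains.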

Test [10] deals with Pseudomonas aeruginosa. In words: Antibacterial activity against Pseudomonas aeruginosa 555 BAA-47 assessed as bacterial growth inhibition by susceptibility testing assay. In a few lines:
as §2

The subject of test [11] is Pseudomonas aeruginosa. The test is described as follows: Antibacterial activity against Pseudomonas aeruginosa 694 assessed as bacterial growth inhibition by susceptibility testing assay. An outline of the steps: as §2
In test [12] the test system is Pseudomonas aeruginosa. In words: Antitranslational activity in Pseudomonas aeruginosa 555 BAA-47 assessed as ribosomal inhibition by in vitro coupled transcription/translation assay. An outline of the steps:
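P. aeruginosa coupled transcription/translation reactions with a luciferase reporter, run 60 min at 37 °C. Reactions were stopped on ice for 5 min, then luciferase substrate was added and luminescence read. Percent luminescence was plotted against inhibitor concentration, and 50% inhibition versus untreated controls was taken as the IC50.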

Test [13] deals with Stenotrophomonas maltophilia. The test is described as follows: Antibacterial activity against Stenotrophomonas maltophilia 256 assessed as bacterial growth inhibition by susceptibility testing assay. In a few lines:
as §3

For test [14], the system named is Escherichia coli. In words: Antibacterial activity against Escherichia coli 107 ATCC 25922 assessed as bacterial growth inhibition by susceptibility testing assay. In a few lines:
as §2

Test [15] relates to Enterococcus faecium. The test is described as follows: Antibacterial activity against tet(M) tetracycline-resistant Enterococcus faecium 404 assessed as bacterial growth inhibition by susceptibility testing assay.
Test [16] has as its system Staphylococcus aureus. In words: Antibacterial activity against tet(K) tetracycline-resistant Staphylococcus aureus 158 assessed as bacterial growth inhibition by susceptibility testing assay.
In test [17] the test system is Streptococcus pneumoniae. The test is described as follows: Antibacterial activity against tet(M) tetracycline-resistant Streptococcus pneumoniae 160 assessed as bacterial growth inhibition by susceptibility testing assay.
For test [18], the system named is Staphylococcus aureus. The test is described as follows: Antibacterial activity against methicillin-resistant, tet(M) tetracycline-resistant Staphylococcus aureus 161 assessed as bacterial growth inhibition by susceptibility testing assay. An outline of the steps: as §1
The test system of test [19] is Klebsiella pneumoniae. The test is described as follows: Antibacterial activity against Klebsiella pneumoniae 457 harboring CTX-M-15 gene assessed as bacterial growth inhibition by susceptibility testing assay. In a few lines:
as §1

The subject of test [20] is Enterobacter cloacae. In words: Antibacterial activity against tet(A) tetracycline-resistant Enterobacter cloacae 603 assessed as bacterial growth inhibition by susceptibility testing assay. In a few lines:
as §1

Test [21] deals with Pseudomonas aeruginosa. The test is described as follows: Antibacterial activity against Pseudomonas aeruginosa 694 infected in immunocompetent CD-1 mouse thigh infection model assessed as log reduction in colony forming units at 5 mg/kg, iv administered twice daily at 2 hrs and 12 hrs post-infection measured 24 hrs post-drug treatment (reference value: 1.8 log10CFU). An outline of the steps:
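Thigh model: inoculum given intramuscularly into the right thigh on day 0. IV dosing with vehicle, test agent or comparator at 2 and 12 h postinfection. Untreated groups were harvested at 2 and 24 h. Thigh muscle was collected at 24 h postinfection, homogenized in PBS pH 7.4, diluted and plated on Brain Heart Infusion agar + 0.5% charcoal. Read-out: CFU per gram thigh.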

In brackets after ≈: the same amount, converted by molar mass.

In the case of `CN(C)[C@@H]1C(O)=C(C(N)=O)C(=O)[C@@]2(O)C(O)=C3C(=O)c4c(O)c5c(c(F)c4C[C@H]3C[C@@H]12)[C@@H]1[C@@H](CCN1C)CN5` (stereo in doubt; 10c), the minimum inhibitory concentration (MIC) in test [1] turned out to be 2 µg/mL (≈ 3.69 µM); in test [2], 0.5 µg/mL (≈ 0.922 µM); in test [4], 0.5 µg/mL (≈ 0.922 µM); in test [6] it was 4 µg/mL (≈ 7.37 µM); in [7] it was 0.25 µg/mL (≈ 0.461 µM); in test [8], 0.125 µg/mL (≈ 0.23 µM). Besides, the minimal inhibitory concentration (MIC) was determined as 8 µg/mL (≈ 14.7 µM) in test [9]; 4 µg/mL (≈ 7.37 µM) in test [10]; 8 µg/mL (≈ 14.7 µM) in test [11]; 1 µg/mL (≈ 1.84 µM) in test [13]; 0.0625 µg/mL (≈ 0.115 µM) in test [14]; 0.0625 µg/mL (≈ 0.115 µM) in test [15]. Also, the minimal inhibitory concentration (MIC) in [16] was 0.0625 µg/mL (≈ 0.115 µM); in test [17], “<=0.0156 ug ml-1”; in [18], 0.5 µg/mL (≈ 0.922 µM); in [19], 0.5 µg/mL (≈ 0.922 µM); in [20], 0.5 µg/mL (≈ 0.922 µM). Further, the “Ratio IC50” value in test [3] was 10. Further, the log10CFU/g in test [5] came to 4. The half-maximal inhibitory concentration (IC50) in [12] was 210 nM.
`C[C@H]1COc2c(N3CCN(C)CC3)c(F)cc3c(=O)c(C(=O)O)cn1c23.C[C@H]1COc2c(N3CCN(C)CC3)c(F)cc3c(=O)c(C(=O)O)cn1c23.O` [LEVOFLOXACIN]: the log10CFU/g in test [21] came to 4.5.
